The entries come from a sample that favours hits as a whole.
Glyco luc inh – N-linked glycosylation inhibition; D54 ERlucT glycosylation luciferase reporter, 24 h; percent of 100 nM tunicamycin response; 0.23% of 360,000 active; reporter increase, % at 12.5 µM; AID 588692;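 active = mean luciferase reporter signal, scaled so untreated is 0 and the glycosylation-blocking control 100, at or above a set limit in every replicate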;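 note: luciferase carries N-glycosylation sites so blocking glycosylation raises the light; 0% = median of neutral control wells and 100% = median of 100 nM tunicamycin wells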
T cell HTS – T cell immune modulators affecting CD8 T cell-vesicle binding. 2C CD8+ T cell-vesicle binding, flow cytometry; active compounds read low. response (vesicle binding), % at 7 µM. 0.068% of 330,000 active;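 active = response, share of CD8 T cells binding vesicles, and their 90th percentile fluorescence all below set limits, cut at about 80% in these data, passing the limit was not always enough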;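 note: values below 100% mean blocked vesicle binding to the CD8+ T cells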
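Benchmarks: naked versus QL9-loaded vesicles / Assay system: purified 2C TCR transgenic mouse naive CD8+ T cells / Technique: high-throughput flow cytometry with anti-B7-1 and anti-CD8 staining / Timing: Cell–vesicle co-incubation 1.5 h at 37 °C, staining 20 min on ice / Read-out: percent CD8+ FL2 mean versus row control / Probe or stimulus: QL9-loaded Drosophila micro-vesicles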
ALR H2O2 inh – human ALR oxidase inhibition via reduced H2O2; P55789; purified ALR, DTT oxidation, H2O2 HRP-luminol luminescence; inhibition, % (no concentration beside the values); 3.8% of 290,000 active; AID 485317;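 active = mean replicate inhibition above about 79%, with every replicate also reaching it, limit read from the data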
Target sequence (P55789 whole entry, looked up): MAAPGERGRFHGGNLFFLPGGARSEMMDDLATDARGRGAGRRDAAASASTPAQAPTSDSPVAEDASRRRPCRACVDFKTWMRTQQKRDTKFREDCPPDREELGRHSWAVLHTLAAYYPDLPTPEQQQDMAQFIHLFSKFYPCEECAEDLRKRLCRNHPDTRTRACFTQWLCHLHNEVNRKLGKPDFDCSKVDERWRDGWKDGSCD
Numbers without * were called inactive; i = inactive; · = no result given.

SMILES | Glyco luc inh | T cell HTS | ALR H2O2 inh
O=C(Nc1cccc(F)c1)C1CCN(C(=O)c2ccco2)CC1 | -1.3 | 305.7 | 1.0
COc1ccc(-n2c(SCC(=O)Nc3nccs3)nnc2-c2ccc(Cl)cc2)cc1 | 2.5 | · | ·
Oc1c(C2=NCCNC(C(F)(F)F)=C2)ccc2ccccc12 | 6.5 | · | ·
C[C@@H]1CN([C@@H](C)CO)C(=O)c2cc(N(C)C)ccc2O[C@@H]1CN(C)Cc1ccncc1 | 1.7 | 369.0 | 73.3
O=C(c1ccc(NC(=O)C(c2ccccc2)c2ccccc2)cc1)c1ccc(C(=O)O)c(C(=O)O)c1 | 1.8 | 314.0 | 93.9*
C[C@H]1CN([C@@H](C)CO)C(=O)c2cc(-c3cccc(C(=O)N(C)C)c3)cnc2O[C@H]1CN(C)C(=O)Cc1ccccn1 | 0.6 | · | ·
CCN(CC(=O)Nc1c(F)cccc1F)C(=O)C1CCN(c2ncnc3sc(C)c(C)c23)CC1 | -8.5 | 183.6 | -1.8
CCCCC(c1nnnn1CC1CCCO1)N1CCN(Cc2ccccc2)CC1 (stereo not drawn) | -1.6 | 393.4 | 1.0
COc1ccc(/C=N/n2c(-c3n[nH]c4c3CCC4)n[nH]c2=S)cc1OC | 1.2 | 398.6 | -4.1
O=C(O)c1ccccc1C(=O)Nc1ccc(Nc2ccccc2)cc1 | 5.8 | · | ·
COc1cccc(CNCc2cccc(OC)c2O)c1O | -8.3 | · | ·
Cn1nc(NC(=O)C(F)(F)F)c2nccnc21 | -0.1 | · | ·
CCN(CC)c1ccc(/C=N/NC(=O)OC(C)(C)C)cc1 | 1.1 | 396.7 | 99.0*
CCOc1cc(/C=C2\SC(=S)N(NS(=O)(=O)c3ccc(C)cc3)C2=O)ccc1O | 2.3 | 357.1 | 98.8*
Cc1noc(C)c1S(=O)(=O)N1CCC(C(=O)N2CCC(C)CC2)CC1 | 4.6 | 139.5 | -2.4
Cc1cc(=O)oc2cc(OCCc3ccccc3)ccc12 | -10.3 | 157.3 | -32.1
Cc1ccc(S(=O)(=O)NCc2cn3ccccc3n2)c(C)c1 | 2.3 | 197.6 | -5.5
O=C(CN1CCOCC1)NNc1c2ccccc2nc2ccccc12 | 1.0 | 835.9 | 98.4*
CCOc1ccccc1NC(=O)Nc1ccc(Br)cc1C | -3.3 | 227.4 | -6.8
COc1cc(/C=N/NC(=O)c2c(-c3ccccc3)noc2C)ccc1O | 1.0 | 502.1 | 98.8*
CC1Cc2cc(/C(O)=C3/C(=O)C(=O)N(CCN4CCOCC4)C3c3ccc(N(C)C)cc3)ccc2O1 (stereo not drawn) | -1.2 | 332.2 | 50.6
O=C1C=C(c2ccc(OC(F)(F)F)cc2)C[C@@H](c2ccc(Cl)cc2)C1 | 0.4 | 185.4 | -1.0
CCc1nc2c(OCc3ccc(F)cc3)cccn2c1N(C)C(=O)c1ccc(C)cc1 | 0.0 | · | ·
CN(CCOc1ccccc1)CC(O)COc1ccccc1 (stereo not drawn) | 2.9 | 585.5 | -9.9
Cc1nn(-c2ccccc2)c2nc(-c3ccco3)cc(C(=O)O)c12 | 1.0 | 428.8 | 97.0*
SMILES | Glyco luc inh | T cell HTS | ALR H2O2 inh
O=C(Nc1ccc(Oc2cccc(C(F)(F)F)c2)nc1)c1ccccc1 | -4.5 | 165.9 | 23.0
COc1ccc2c(c1)cc(C(=O)O)n2C | 1.0 | 330.9 | -1.6
O=C(NCc1cccnc1)c1ccc(COc2ccccc2Br)cc1 | -3.4 | 500.6 | -1.4
c1ccc2[nH]c(C3CC3)nc2c1 | 1.3 | 457.0 | -17.3
COc1c(F)c(F)c(C(=O)O)c(Nc2cc(C)cc(C)c2)c1F | -0.1 | 477.5 | 11.1
COc1ccc(Nc2nc(N3CCCC3)c3ccccc3n2)cc1 | -2.6 | 449.9 | ·
CC(C)n1c(=O)nc(-c2ccccc2)c2cc3c(cc21)OCO3 | 0.0 | · | ·
Cc1ccn2cc(-c3cccc(NC(=O)CCC(=O)O)c3)nc2c1 | 1.9 | 319.1 | 98.4*
Cc1ccc(NC(=O)CCN2C(=O)NC3(CCCC3)C2=O)cc1S(=O)(=O)N1CCOCC1 | 0.2 | 605.9 | ·
C[C@@H]1O[C@@H](O[C@@H]2[C@@H](O)[C@H](OCCc3ccc(O)c(O)c3)O[C@H](CO)[C@H]2OC(=O)/C=C/c2ccc(O)c(O)c2)[C@H](O)[C@H](O)[C@H]1O | -0.1 | 396.8 | 98.4*
CCCc1nnc(NC(=O)CCC(=O)NCCc2ccc(OC)c(OC)c2)s1 | -0.7 | 490.1 | 1.3
COc1cccc(Nc2nc3ccccc3n3nnnc23)c1 | 2.2 | 326.0 | 97.3*
COCCNC(=O)C(c1ccc(C)cc1)N(C(=O)CCC(=O)Nc1ccccn1)c1ccccc1C (stereo not drawn) | -0.9 | 350.3 | ·
COc1cc(-c2cc3nc(NCCc4ccc(S(N)(=O)=O)cc4)ccn3n2)cc(OC)c1OC | 12.8 | · | ·
COC(C(=O)N/N=C(\C)c1ccc(C(C)(C)C)cc1)c1ccccc1 (stereo not drawn) | 3.8 | 152.2 | 12.0
CCOC(=O)C(=O)NNc1ccc(F)cc1 | 3.6 | 287.9 | 98.9*
Oc1nc(-c2ccc(Br)cc2)n2ccncc12 | -1.0 | 147.1 | 26.2
O=C(CCNS(=O)(=O)c1cccs1)N1CCN(c2cccc(C(F)(F)F)c2)CC1 | -3.7 | 340.7 | ·
Nc1c(C(=O)N2CCCCC2)sc(=S)n1-c1ccccc1 | -0.6 | 393.6 | 98.9*
O=C(O)c1ccc(-n2cccc2/C=N\NC(=O)c2cc3cc(Br)ccc3o2)cc1 | 0.6 | 191.8 | 86.8*
CCOC(=O)c1c(NC(=O)C2C3C=CC(C3)C2(C)C(=O)O)sc2c1CCCC2 (stereo not drawn) | -0.8 | 338.2 | 91.0*
CCn1nc(C)c(CNC(=O)Nc2ccccc2C(=O)OC)c1C | 1.8 | 362.1 | 96.4*
CN(CC(=O)NCCc1ccccc1)S(=O)(=O)c1ccc(Br)s1 | -0.6 | 359.1 | 0.7
COCCCn1c(=O)/c(=C\c2cccc(OC)c2OC)s/c1=C(/C#N)C(=O)Nc1ccc(C(=O)O)cc1 | -1.2 | 452.3 | 97.5*
CCOC(=O)C(=NC(C)CC)NNc1ccc(Br)cc1 (stereo not drawn) | 2.0 | 341.1 | 98.9*
SMILES | Glyco luc inh | T cell HTS | ALR H2O2 inh
O=C(Nc1ccc(N2CCOCC2)cc1)C1CC(O)CN1S(=O)(=O)c1ccc(Cl)cc1 (stereo not drawn) | -0.2 | 511.8 | 78.0*
CNC(=O)Nc1ccc2snnc2c1 | 2.5 | 597.8 | 52.0
COc1ccc(S(=O)(=O)Nc2ccc(N3CCOCC3)cc2)cc1 | -2.4 | 259.2 | 55.6
CCOC(=O)c1sc(N)c(C#N)c1CSc1nc2ccc(C)cc2[nH]1 | -1.8 | 266.1 | 91.2*
CSc1cccc(NC(=O)Nc2ccccc2C(N)=O)c1 | -0.5 | 30.9 | 91.5*
Cc1ccc(NC(=O)CSc2nccn(-c3ccc4c(c3)OCCO4)c2=O)cc1 | -2.5 | 354.9 | 98.9*
CCCCN(C)CCCNC(=O)c1cccc(N2CCCC2=O)c1 | 1.3 | 601.8 | -3.7
Clc1c(Cl)c(Cl)c2n[nH]nc2c1Cl | 1.7 | 550.0 | 6.3
COc1ccc(S(=O)(=O)N2CCCCC2)cc1NC(=O)CCNC(=O)c1ccco1 | 0.5 | · | ·
COc1ccc(/C=C2/C(=N)N3N=C(CC(=O)N4CCCC4)SC3=NC2=O)cc1OC | 0.8 | 539.9 | 10.8
O=C1NN(c2ccc(Br)cc2)C(=O)/C1=C\c1ccc(O)cc1O | 3.4 | 311.8 | ·
COc1cc(CNCc2cccs2)ccc1OCc1cccs1 | -1.7 | 197.0 | 0.6
C(=N\N(c1ccccc1)c1ccccc1)/c1ccc2c(c1)OCO2 | -1.9 | 332.8 | -4.7
CCCC(=O)Nc1cc(S(=O)(=O)N(CC)CC)ccc1Cl | -0.3 | 331.3 | 98.0*
Cc1ccc(S(=O)(=O)Nc2c(NC3CCCCC3)c3ccccc3oc2=O)cc1 | -1.4 | 371.1 | 28.9
CCS(=O)(=O)c1ccc2oc(Nc3ccc(OC)cc3)nc2c1 | 2.3 | 897.5 | 22.7

Screening results from PubChem BioAssay.
